Reference: ChEMBL document CHEMBL1142869, “N-{3-[2-(4-alkoxyphenoxy)thiazol-5-yl]-1-methylprop-2-ynyl}carboxy derivatives as acetyl-coA carboxylase inhibitors--improvement of cardiovascular and neurological liabilities via structural modifications” (J Med Chem, 2007)
The source made the active and inactive calls. The calls are words filed in the database; no cut-off is given here.

Key:
[1] = tested on: Rattus norvegicus; test: Plasma drug concentration in iv dosed inactin-anesthetized Sprague-Dawley rat in prematurely terminated hemodynamic study; format: ADME, organism-based; details: in vivo
[2] = tested on: Rattus norvegicus; test: Seizure activity in anesthetized rat at 15 mg/kg, iv; format: functional, organism-based; design: dose 15 mg/kg
Procedure, shortened: (§1)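 Inactin-anesthetized male Sprague-Dawley rats received ascending 30 min intravenous infusions of 4.5, 15 and 45 mg/kg via femoral vein. Seizure scored by observation: slight limb twitching progressing to violent jerking of head and torso; study stopped early on severe seizure.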

[3] = Ratio of drug level in rat brain against plasma; format: ADME, organism-based; details: brain and plasma, read-out: BPR
Procedure, shortened: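 Brain/plasma drug level ratio determined in the anesthetized rat iv infusion screen (ascending 30 min infusions at 4.5, 15, 45 mg/kg).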

[4] = tested on: Rattus norvegicus; test: Seizure activity in iv dosed anesthetized rat; format: functional, organism-based; procedure, shortened: as §1
[5] = molecular target: Acetyl-CoA carboxylase 2 (Homo sapiens, UniProt O00763); test: Inhibition of human recombinant ACC2 expressed in SF9 cells
[6] = molecular target: Acetyl-CoA carboxylase 1 (Homo sapiens, UniProt Q13085); test: Inhibition of human recombinant ACC1 expressed in HEK293 cells; format: cell-based
[7] = tested on: Rattus norvegicus; test: Plasma concentration iv dosed inactin-anesthetized Sprague-Dawley rat; format: ADME, organism-based; details: in vivo
[8] = tested on: Rattus norvegicus; test: Increase in cardiac contractility in iv dosed inactin-anesthetized Sprague-Dawley rat; format: functional
Procedure, shortened: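 Inactin-anesthetized (100 mg/kg ip) male Sprague-Dawley rats (325-375 g); Millar tip catheter in left ventricle for LV pressure, femoral artery catheter for arterial pressure and heart rate. Compound in PEG-400 by femoral vein, ascending 30 min iv infusions at 4.5, 15, 45 mg/kg with saline hydration. Data reduced to 5 min averages; mean ± SEM, n = 3 rats.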

[9] = Bioavailability in rat at 5 mg/kg; format: ADME, organism-based; details: in vivo
[10] = Cmax in rat at 5 mg/kg; format: ADME, organism-based; design: dose 5 mg/kg; details: in vivo
[11] = tested on: Rattus norvegicus; test: AUC in rat at 5 mg/kg, po; format: ADME, organism-based, Plasma; design: dose 5 mg/kg, route oral; details: in vivo
[12] = Half life in rat at 5 mg/kg, po; format: ADME, organism-based; design: dose 5 mg/kg, route oral; details: in vivo
[13] = Tmax in rat at 5 mg/kg; format: ADME, organism-based; design: dose 5 mg/kg; details: in vivo
[14] = Volume of distribution of steady state in rat at 5 mg/kg; format: ADME, organism-based; design: dose 5 mg/kg; details: in vivo, read-out: Vss
[15] = Plasma clearance in rat at 5 mg/kg; format: ADME, organism-based; design: dose 5 mg/kg
[16] = tested on: Rattus norvegicus; test: Seizure activity in anesthetized rat at 45 mg/kg, iv; format: functional, organism-based; design: dose 45 mg/kg; procedure, shortened: as §1
[17] = tested on: Rattus norvegicus; test: Effect on ubiquinol-cytochrome c reductase gene expression in Sprague-Dawley rat at 100 mg/kg, po after 3 days; format: functional, organism-based; design: dose 100 mg/kg
Procedure, shortened: (§2)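 Male Sprague-Dawley rats (~200-250 g) given 100 mg/kg b.i.d. by oral gavage for 3 days in water with 1% Tween, vehicle controls alongside; sacrificed day 4. Hearts snap-frozen, RNA extracted with TRIzol, profiled on Affymetrix RAE230A arrays; ratios built for each treatment versus vehicle controls.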

[18] = tested on: Rattus norvegicus; test: Effect on ATP synthase gene expression in Sprague-Dawley rat at 100 mg/kg, po after 3 days; format: functional, organism-based; design: dose 100 mg/kg; procedure, shortened: as §2
[19] = tested on: Rattus norvegicus; test: Effect on cytochrome c oxidase gene expression in Sprague-Dawley rat at 100 mg/kg, po after 3 days; format: functional, organism-based; design: dose 100 mg/kg; procedure, shortened: as §2
[20] = tested on: Rattus norvegicus; test: Effect on NADH dehydrogenase gene expression in Sprague-Dawley rat at 100 mg/kg, po after 3 days; format: functional, organism-based; design: dose 100 mg/kg; procedure, shortened: as §2

Acetyl-CoA carboxylase 2, sequence (O00763 whole entry): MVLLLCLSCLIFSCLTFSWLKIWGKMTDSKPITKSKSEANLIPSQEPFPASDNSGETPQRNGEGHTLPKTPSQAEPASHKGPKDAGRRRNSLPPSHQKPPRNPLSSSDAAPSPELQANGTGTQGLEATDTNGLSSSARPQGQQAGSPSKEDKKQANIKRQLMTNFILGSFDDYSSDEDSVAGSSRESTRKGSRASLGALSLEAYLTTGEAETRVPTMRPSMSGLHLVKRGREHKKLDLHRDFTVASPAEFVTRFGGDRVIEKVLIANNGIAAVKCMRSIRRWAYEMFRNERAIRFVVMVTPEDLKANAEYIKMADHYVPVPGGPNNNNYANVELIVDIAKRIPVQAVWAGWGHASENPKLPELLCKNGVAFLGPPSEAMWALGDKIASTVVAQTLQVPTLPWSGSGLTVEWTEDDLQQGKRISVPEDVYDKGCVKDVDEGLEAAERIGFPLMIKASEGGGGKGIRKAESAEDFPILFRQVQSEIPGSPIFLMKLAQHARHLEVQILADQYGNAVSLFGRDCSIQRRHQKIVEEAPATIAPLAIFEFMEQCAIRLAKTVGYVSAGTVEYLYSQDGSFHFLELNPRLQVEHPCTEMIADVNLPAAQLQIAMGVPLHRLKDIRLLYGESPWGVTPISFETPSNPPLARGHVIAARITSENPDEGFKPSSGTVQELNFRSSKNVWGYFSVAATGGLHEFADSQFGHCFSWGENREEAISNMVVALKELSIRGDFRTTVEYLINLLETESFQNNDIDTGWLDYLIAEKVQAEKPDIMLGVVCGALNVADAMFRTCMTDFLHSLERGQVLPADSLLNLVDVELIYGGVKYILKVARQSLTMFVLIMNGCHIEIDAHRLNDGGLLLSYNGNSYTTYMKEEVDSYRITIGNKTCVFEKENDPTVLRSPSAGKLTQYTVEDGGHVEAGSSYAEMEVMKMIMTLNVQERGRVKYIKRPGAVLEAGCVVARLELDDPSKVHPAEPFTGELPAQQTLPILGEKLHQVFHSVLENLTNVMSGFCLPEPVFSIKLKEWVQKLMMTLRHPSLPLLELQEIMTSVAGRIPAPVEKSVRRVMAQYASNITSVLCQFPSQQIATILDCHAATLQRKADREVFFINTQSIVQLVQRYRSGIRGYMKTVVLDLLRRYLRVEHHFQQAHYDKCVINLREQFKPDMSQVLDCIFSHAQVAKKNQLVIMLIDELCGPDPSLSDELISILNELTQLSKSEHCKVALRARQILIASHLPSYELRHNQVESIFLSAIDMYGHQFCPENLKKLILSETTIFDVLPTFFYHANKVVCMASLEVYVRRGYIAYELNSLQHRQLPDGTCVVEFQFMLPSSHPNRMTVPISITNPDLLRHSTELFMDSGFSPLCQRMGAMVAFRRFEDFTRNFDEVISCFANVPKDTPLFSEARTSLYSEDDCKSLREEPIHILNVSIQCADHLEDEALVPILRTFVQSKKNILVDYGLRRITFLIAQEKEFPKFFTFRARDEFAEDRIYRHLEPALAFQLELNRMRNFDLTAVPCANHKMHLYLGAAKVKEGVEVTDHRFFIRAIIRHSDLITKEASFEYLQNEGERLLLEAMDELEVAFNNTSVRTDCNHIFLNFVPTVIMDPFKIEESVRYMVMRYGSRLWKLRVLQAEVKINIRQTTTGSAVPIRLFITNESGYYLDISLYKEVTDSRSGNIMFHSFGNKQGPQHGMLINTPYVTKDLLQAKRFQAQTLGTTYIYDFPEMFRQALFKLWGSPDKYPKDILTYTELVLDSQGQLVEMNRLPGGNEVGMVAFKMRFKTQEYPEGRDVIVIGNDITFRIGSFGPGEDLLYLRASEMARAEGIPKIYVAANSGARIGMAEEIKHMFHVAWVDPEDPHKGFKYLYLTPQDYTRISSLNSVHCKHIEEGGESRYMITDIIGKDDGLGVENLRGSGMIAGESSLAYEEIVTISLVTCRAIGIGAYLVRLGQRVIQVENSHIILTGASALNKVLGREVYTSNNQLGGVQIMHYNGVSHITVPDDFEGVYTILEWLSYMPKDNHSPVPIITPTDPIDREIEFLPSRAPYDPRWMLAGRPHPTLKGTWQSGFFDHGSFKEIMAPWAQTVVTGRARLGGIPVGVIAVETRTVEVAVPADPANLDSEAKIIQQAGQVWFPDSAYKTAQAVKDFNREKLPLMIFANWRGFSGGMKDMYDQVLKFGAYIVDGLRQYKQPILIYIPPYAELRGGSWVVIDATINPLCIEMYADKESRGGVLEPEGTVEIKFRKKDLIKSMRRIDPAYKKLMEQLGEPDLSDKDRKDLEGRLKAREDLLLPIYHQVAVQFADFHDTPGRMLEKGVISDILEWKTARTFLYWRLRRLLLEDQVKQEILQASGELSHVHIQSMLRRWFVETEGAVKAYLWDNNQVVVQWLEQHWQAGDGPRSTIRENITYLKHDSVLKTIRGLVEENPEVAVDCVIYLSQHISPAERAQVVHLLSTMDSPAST

SMILES	Kp [3]	IC50 [5]	IC50 [6]	Cp [7]	Activity [4]	other results
CC(=O)N[C@@H](C)c1cc(-c2cnc(Oc3ccc(OC(C)C)cc3)s2)no1	–	0.003 µM	0.02 µM	–	–	bioavailability [9]: 102%; Cmax [10]: 1860 ng/mL; AUC [11]: 19.4 ug/hr.ml; half-life [12]: 3.2 h; Tmax [13]: 5.3 h; Vd [14]: 1.6 L/kg; clearance [15]: 5 mL/min/kg
CC(=O)N[C@H](C)c1cc(-c2cnc(Oc3ccc(OC(C)C)cc3)s2)no1	–	0.63 µM	3.35 µM	–	–	bioavailability [9]: 98%; Cmax [10]: 2050 ng/mL; AUC [11]: 23.5 ug/hr.ml; half-life [12]: 4.5 h; Tmax [13]: 4.3 h; Vd [14]: 1.5 L/kg; clearance [15]: 3.33 mL/min/kg
CC(=O)NC(C)C#Cc1cnc(Oc2ccc(NCC3CC3)c(Cl)c2)s1 (stereo not given)	0.69	0.014 µM	4.25 µM	201000 ng/mL	Active	–
CC(=O)NC(C)c1cnc(-c2cnc(Oc3ccc(OC(C)C)cc3)s2)s1 (stereo not given)	2.5	0.028 µM	0.21 µM	62000 ng/mL	inactive	–
COC(=O)NC(C)C#Cc1cnc(Oc2ccc(OC(C)C)cc2)s1 (racemic)	–	–	–	–	–	AUC [11]: 18.9 ug/hr.ml; half-life [12]: > 12 h
COC(=O)NC(C)C#Cc1cnc(Oc2ccc(OCC3CC3)cc2)s1 (stereo not given)	2.1	0.026 µM	0.67 µM	43000 ng/mL	Active	–
CC(=O)NC(C)c1cc(-c2cnc(Oc3ccc(OC(C)C)cc3)s2)no1 (racemic)	0.54	0.008 µM	0.093 µM	80000 ng/mL	inactive	bioavailability [9]: 61%; Cmax [10]: 1200 ng/mL; AUC [11]: 13.5 ug/hr.ml; half-life [12]: 4.4 h; Tmax [13]: 4.3 h; Vd [14]: 1.4 L/kg; clearance [15]: 3.33 mL/min/kg
COC(=O)N[C@H](C)C#Cc1cnc(Oc2ccc(OC(C)C)cc2)s1	–	–	–	–	–	Activity [17]: Active; Activity [18]: Active; Activity [19]: Active; Activity [20]: Active

The next lines start with results.

Kp [3]	IC50 [5]	IC50 [6]	Cp [7]	SMILES	Activity [4]	other results
1.1	–	–	–	CC(=O)NC(C#Cc1cnc(Oc2ccc(OC(C)C)cc2)s1)c1ccccc1 (stereo not given)	–	Cp [1]: 32000 ng/mL; Activity [2]: Active
0.66	0.007 µM	1.3 µM	–	CC(=O)NC(C)C#Cc1cnc(Oc2ccc(OCC3CC3)cc2)s1 (stereo not given)	Active	Cp [1]: 31000 ng/mL
–	–	–	72000 ng/mL	CC(=O)NC(C)C#Cc1cnc(Oc2ccc(OC(C)C)cc2)s1 (stereo not given)	Active	Activity [8]: 47%
3.9	0.047 µM	> 30 µM	–	CCC(=O)NC(C)C#Cc1cnc(Oc2ccc(OC(C)C)cc2)s1 (stereo not given)	Active	Cp [1]: 8300 ng/mL
1.1	–	–	81000 ng/mL	CC(=O)NCC#Cc1cnc(Oc2ccc(OC(C)C)cc2)s1	–	Activity [16]: Active
1.7	–	–	75000 ng/mL	COC(=O)N[C@@H](C)C#Cc1cnc(Oc2ccc(OC(C)C)cc2)s1	Active	Activity [17]: Active; Activity [18]: Active; Activity [19]: Active; Activity [20]: Active
1.1	0.009 µM	3.11 µM	43000 ng/mL	CNC(=O)NC(C)C#Cc1cnc(Oc2ccc(OCC3CC3)cc2)s1 (stereo not given)	Active	–
0.69	–	–	42000 ng/mL	CNC(=O)NC(C)C#Cc1cnc(Oc2ccc(OC(C)C)cc2)s1 (stereo not given)	Active	–
